Assay outcomes (PubChem)
S1P1 ag pot = agonists and agonism potentiators of human S1P1 receptor. P21453. S1P1 CRE-bla cells, forskolin, beta-lactamase FRET, potentiator mode; S1P1 agonist co-added at EC20, 2 nM; 100% = saturating reference agonist, 0% = basal. activation, % at 9.5 µM. 56,000 tested, 0.57% active. AID 449;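 active = activation above a cutoff set at the mean activation of all tested compounds plus 3 SD, cut at about 54% in these data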;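 note: forskolin at 4 µM as EC80 and the EC20 agonist is SEW2871; 100% = SEW2871 at its EC100 plus forskolin at EC80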
HTR1A agonist = agonists of human 5-HT1a serotonin receptor | activation, % at 10 µM | 65,000 tested, 0.56% active | CHO 5-HT1a Ga15 NFAT-bla reporter, FRET ratio; 0% basal, 100% maximal reference agonist | P08908;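 active = activation above the screen-wide mean activation plus 3 SD, cut at about 19% in these data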;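 note: 0% = DMSO wells and 100% = 5-CT at EC100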
5HT1E antag = 5-HT1E (human) receptor antagonism; AID 571; 65,000 tested, 0.99% active; P28566; inhibition, % at 6 µM; CHO 5-HT1E Ga15 NFAT-bla reporter, FRET, antagonist;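 active = inhibition above a set limit, the mean inhibition across every tested compound plus 3 SD, cut at about 29% in these data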;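 note: signal is the 460 over 535 nm emission ratio of beta-lactamase substrate; 0% = agonist plus DMSO wells and 100% = wells without agonist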
Target sequence (P28566 whole entry, looked up): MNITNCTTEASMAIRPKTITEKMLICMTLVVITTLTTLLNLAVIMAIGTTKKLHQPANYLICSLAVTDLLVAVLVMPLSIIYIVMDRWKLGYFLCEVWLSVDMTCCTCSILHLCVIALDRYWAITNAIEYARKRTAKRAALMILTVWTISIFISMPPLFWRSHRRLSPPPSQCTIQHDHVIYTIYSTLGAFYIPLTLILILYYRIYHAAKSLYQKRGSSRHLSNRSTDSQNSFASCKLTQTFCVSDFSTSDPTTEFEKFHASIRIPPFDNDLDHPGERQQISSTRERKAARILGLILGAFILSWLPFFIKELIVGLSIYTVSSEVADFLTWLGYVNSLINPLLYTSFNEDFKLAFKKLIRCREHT
5HT1a antag = antagonists of human 5-HT1a serotonin receptor; P08908; CHO 5-HT1a Ga15 NFAT-bla reporter, antagonist mode; inhibition, % at 10 µM; 62,000 tested, 0.68% active;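 active = inhibition above the mean of all tested compounds plus 3 SD, cut at about 43% in these data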;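 note: receptor stimulated by 5-CT agonist at 100 nM near EC80; beta-lactamase reporter measured by ratiometric fluorescence of a cleavable substrate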
HTR1E agonist = agonists of human 5-HT1E serotonin receptor | P28566 | CHO 5-HT1E Ga15 NFAT-bla reporter, FRET; 0% DMSO wells, 100% control agonist wells | activation, % at 6 µM | 65,000 tested, 0.69% active | AID 574;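 active = activation above a set limit, the screen-wide mean activation plus 3 SD, cut at about 8.5% in these data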;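 note: 100% = positive control agonist at 1 µM giving full maximal response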
S1P3 agonist = activates the human S1P3 receptor. 60,000 tested, 0.1% active. Q99500. activation, % at 4.5 µM. S1P3 NFAT-BLA reporter cells, agonism, FRET ratio; relative to 1 µM S1P, basal subtracted;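 active = activation above the screen-wide mean plus 3 SD, cut at about 4.5% in these data, passing the limit was not always enough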
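Material: Human S1P3 NFAT-BLA reporter CHO cells | Incubation: Overnight plating, 4 h compound 37 °C, 2 h substrate RT | Signal: FRET β-lactamase substrate fluorescence, excitation 405 nm, 460/535 nm emission ratio, background-subtracted | Compound: 4.5 µM final, single dose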
An asterisk follows results filed as active; nt = no result shown. An excerpt weighted towards active compounds, which were near 3% of everything screened.

SMILES	S1P1 ag pot	HTR1A agonist	5HT1E antag	5HT1a antag	HTR1E agonist	S1P3 agonist
CCOC(=O)c1c(CN2CCN(C)CC2)oc2ccc(OC)cc12	-16	0	-10	-12	0	0
CCN(CC)c1ccc2c(c1)OC(N)=C(C#N)C2c1cccnc1 (configuration not stated)	-42	-3	77*	32	-1	-2
CCc1c(C)nc2ncnn2c1NCCc1ccc(OC)cc1	55*	0	20	9	0	-1
CC(=O)Nc1ccc(S(=O)(=O)N2CCSC2C(=O)O)cc1 (configuration not stated)	nt	-3	-2	8	-1	nt
COc1ccc(-n2c(C)cc(C(=O)CSc3nnc(-c4ccoc4C)n3C)c2C)cc1	13	-1	0	-4	0	1
CCOC(=O)c1cnc(-n2nc(C)cc2C)nc1NCc1ccccc1	10	3	15	47*	0	-2
COCCn1c(N)c(C(=O)OCc2ccccc2)c2nc3ccccc3nc21	-32	1	6	-30	2	0
CC1=C(C(=O)Nc2ccccc2)C(c2ccc(C)o2)n2c(s/c(=C\c3ccco3)c2=O)=N1 (configuration not stated)	7	0	42*	28	0	-1
O=C(O)C1CCCCC1C(=O)NCCc1ccc(Cl)cc1 (configuration not stated)	-2	-4	-13	-1	21*	0
CCOc1ccccc1OCCCCCc1c(C)n[nH]c1C	89*	0	5	20	-1	0
N=c1n(CCN2CCCC2)c2ccccc2n1CC(O)c1ccco1 (configuration not stated)	-4	1	6	2	0	0
Cc1cc(N2CCN(C3CCCC3)CC2)n2nc(C)c(-c3ccccc3)c2n1	-3	2	-8	-7	0	1
Cc1ccc(-c2nnn(CC(=O)N(c3cccc(F)c3)C(C(=O)NC3CCCC3)c3ccco3)n2)o1 (configuration not stated)	-8	-1	32*	27	1	0
CCCCOc1ccc(S(=O)(=O)Nc2cccnc2)cc1	85*	-4	3	2	0	-1
COc1cccc(NC(=O)N(Cc2cc3cc(C)cc(C)c3[nH]c2=O)CC2COCCO2)c1 (configuration not stated)	-7	-1	2	-3	0	-2
CCCCN(C)CCCNC(=O)CCn1nc(-c2ccccc2)ccc1=O	-3	-4	6	4	22*	-1
CN1CCc2c(sc3ncn4nc(-c5ccccc5O)nc4c23)C1	21	0	-4	nt	0	-1
COc1ccc(CN2CCN(c3cccc(C)c3C)CC2)cc1OC	nt	29*	11	6	24*	0
Cc1cccc(C)c1N1C(=O)c2ccccc2C1=O	-9	-3	3	-2	0	14
CCOc1ccc(N(CC(=O)NC(C)(C)C)C(=O)c2ccco2)cc1	-8	-2	7	15	-2	0
c1ccc2c(c1)oc1c(N3CCN(Cc4ccc5c(c4)OCO5)CC3)ncnc12	92*	63*	-10	29	0	-1
O=S(=O)(Nc1ccc(N2CCOCC2)cc1)c1cccs1	12	-2	6	-10	10*	-1
COCCNC(=O)C(c1ccc(C)o1)N(C(=O)c1snc(C(N)=O)c1N)c1cc(C)cc(C)c1 (configuration not stated)	9	5	2	9	0	1
CC(=O)C(C(C)=O)C(NC(=O)c1cccnc1)(C(F)(F)F)C(F)(F)F	-2	-5	3	-1	0	0
O=c1c2ccccc2nc(SCc2cn3ccsc3n2)n1-c1ccccc1	-40	1	38*	-1	0	0
SMILES	S1P1 ag pot	HTR1A agonist	5HT1E antag	5HT1a antag	HTR1E agonist	S1P3 agonist
O=c1c2ccccc2nc(SCc2cn3ccsc3n2)n1-c1ccc(F)cc1	-21	6	37*	19	0	0
COc1cccc(NC(=O)CSc2ncnc3c2oc2ccccc23)c1	-5	2	31*	6	-1	-2
Cc1cccc(-n2c(SCC(=O)Nc3nnc(C)s3)nnc2-c2ccoc2C)c1	-43	-3	13	-1	1	-1
CSC1=C(C#N)C(c2ccc(Cl)cc2)C2=C(CC(C)(C)CC2=O)N1 (configuration not stated)	29	-3	-15	7	1	-2
Cc1cc(C(=O)NCCN2CCN(c3cccc(Cl)c3)CC2)n(-c2ccccc2)n1	-2	31*	-4	24	2	-2
O=C1CCCN1CCCNc1ncnc2c1[nH]c1ccc(Cl)cc12	-31	0	35*	-4	0	0
Cc1ccc(-c2csc3ncnc(Sc4nnc(CN5CCCCCC5=O)o4)c23)cc1	93*	-3	48*	76*	0	-2
CC(=O)c1c(C)[nH]c(C(=O)NCCN2CCC(C)CC2)c1C	4	-5	0	0	0	-1
CCOC(=O)C1CCCN(C(=O)c2cc3c(-c4cccc(OC)c4)nn(C)c3s2)C1 (configuration not stated)	-10	-2	26	16	1	-1
COc1cc(Cn2c(N)c(C#N)c3nc4ccccc4nc32)cc(OC)c1	-59	21*	14	25	6	5
O=C(CSc1ccccc1)Nc1cccnc1	nt	-3	6	1	0	-1
CCn1c2ccccc2c2nnc(SCC(=O)c3ccccc3)nc21	-70	3	31*	-13	-1	0
CC1(C)Cc2c(c(N3CCOCC3)nc3sc(-c4ccc(C(=O)O)o4)c(N)c23)CO1	1	1	14	2	0	-1
CCOc1ccc(NC(=O)CCN2CCN(c3ccccc3)CC2)cc1	-17	3	23	68*	0	-2
Cc1noc(C)c1S(=O)(=O)N(CC(=O)Nc1ccc2c(c1)OCO2)c1ccc(C(C)C)cc1	79*	0	3	15	0	-2
Cc1cccc(C)c1OCC(O)Cn1ccnc1C (configuration not stated)	4	1	5	4	-1	-2
Cc1ccc(Cl)cc1N1CCN(C(=O)C2CCN(c3nnc(-n4cccc4)s3)CC2)CC1	87*	0	-11	5	3	-2
Cn1c(=N)c(S(=O)(=O)c2ccccc2)cc2c(=O)n3ccccc3nc21	-58	12	-1	-18	5	1
CCOc1ccc(-c2nnc(-c3cccnc3)o2)cc1OCC	89*	-3	18	6	0	-1
